According to ChEMBL document CHEMBL2331189, “Synthesis of tacrine-lophine hybrids via one-pot four component reaction and biological evaluation as acetyl- and butyrylcholinesterase inhibitors” (Eur J Med Chem, 2013):

Columns and labels:
Cholinesterase = Cholinesterase (Homo sapiens, UniProt P06276); experiment: Inhibition of BuChE in human plasma using butyrylthiocholine iodide as substrate by Ellman's colorimetric method
How it was run: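 The BuChE source is plasma from 5 healthy human volunteers (24–60 years, both sexes), centrifuged at 1000× g for 15 min at room temperature and stored at −20 °C. In 20 mM phosphate buffer pH 7.4, plasma was incubated 150 s with 0.8 mM butyrylthiocholine iodide and DTNB. Absorbance of the yellow anion was read at 415 nm. Protein was determined by Peterson-modified Lowry against BSA.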

Acetylcholinesterase = target: T1, Acetylcholinesterase (Rattus norvegicus, UniProt P37136); experiment: Inhibition of AChE in Wistar rat brain cortex using acetylthiocholine iodide as substrate by Ellman's colorimetric method
T1 sequence (P37136 whole entry): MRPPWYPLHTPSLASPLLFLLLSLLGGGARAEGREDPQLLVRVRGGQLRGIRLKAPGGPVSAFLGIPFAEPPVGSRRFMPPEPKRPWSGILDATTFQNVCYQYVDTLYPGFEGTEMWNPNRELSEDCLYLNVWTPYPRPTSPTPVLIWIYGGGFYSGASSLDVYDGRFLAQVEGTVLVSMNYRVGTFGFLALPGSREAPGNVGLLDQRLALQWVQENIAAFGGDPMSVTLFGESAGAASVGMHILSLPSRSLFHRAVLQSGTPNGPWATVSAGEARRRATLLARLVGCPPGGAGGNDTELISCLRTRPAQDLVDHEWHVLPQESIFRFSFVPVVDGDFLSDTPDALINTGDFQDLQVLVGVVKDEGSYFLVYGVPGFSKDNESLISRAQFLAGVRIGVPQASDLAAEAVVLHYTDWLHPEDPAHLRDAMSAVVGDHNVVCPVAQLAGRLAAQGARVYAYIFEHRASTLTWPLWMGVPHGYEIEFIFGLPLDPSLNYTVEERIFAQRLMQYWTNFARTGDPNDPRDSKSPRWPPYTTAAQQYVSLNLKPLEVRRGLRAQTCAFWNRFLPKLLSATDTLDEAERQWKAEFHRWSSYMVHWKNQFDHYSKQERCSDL
How it was run: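 Enzyme source is the cortex of adult male Wistar rats (2–3 months), dissected on ice and homogenized in cold 10 mM Tris-HCl pH 7.2 with 160 mM sucrose. The 10,000× g supernatant (10 min, 4 °C) was stored at −20 °C. The sample in 20 mM phosphate pH 7.4 was incubated 150 s with 0.8 mM acetylthiocholine iodide plus DTNB.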

[1] = Ratio of IC50 for BuChE in human plasma to IC50 for AChE in Wistar rat brain cortex; assay type: cell-free

Cholinesterase, sequence (P06276 whole entry): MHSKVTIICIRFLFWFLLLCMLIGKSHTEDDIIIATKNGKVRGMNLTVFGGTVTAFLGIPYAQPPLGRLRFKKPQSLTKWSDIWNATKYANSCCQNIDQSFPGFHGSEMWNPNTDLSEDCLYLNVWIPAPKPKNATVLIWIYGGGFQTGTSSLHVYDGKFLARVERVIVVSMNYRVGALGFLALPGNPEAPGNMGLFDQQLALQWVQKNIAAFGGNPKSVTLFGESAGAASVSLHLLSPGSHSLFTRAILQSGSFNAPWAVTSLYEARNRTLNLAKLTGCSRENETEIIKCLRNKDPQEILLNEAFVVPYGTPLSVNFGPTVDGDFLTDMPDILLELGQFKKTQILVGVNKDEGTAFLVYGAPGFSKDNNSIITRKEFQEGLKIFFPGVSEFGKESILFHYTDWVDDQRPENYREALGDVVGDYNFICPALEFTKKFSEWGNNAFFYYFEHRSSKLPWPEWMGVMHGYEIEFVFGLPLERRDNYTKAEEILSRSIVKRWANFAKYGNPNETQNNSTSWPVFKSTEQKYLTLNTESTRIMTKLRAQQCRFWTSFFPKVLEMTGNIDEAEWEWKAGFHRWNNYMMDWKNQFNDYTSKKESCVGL

## c1ccc2c(NCCCCCCCNc3c4c(nc5ccccc35)CCCC4)c3c(nc2c1)CCCC3
Cholinesterase; read-out: IC50
  IC50: 9.03 nM

## c1ccc(-c2nc(-c3ccccc3)n(CCCCCCCCn3c(-c4ccccc4)nc(-c4ccccc4)c3-c3ccccc3)c2-c2ccccc2)cc1
Acetylcholinesterase; read-out: IC50
  IC50: 42.5 nM
Cholinesterase
  IC50: Not Active

## Clc1cccc(-c2nc(-c3ccccc3)c(-c3ccccc3)n2CCCCCCCCNc2c3c(nc4ccccc24)CCCC3)c1
Acetylcholinesterase
  IC50: Not Active
Cholinesterase
  IC50: Not Active

## c1ccc(-c2nc(-c3ccccc3)n(CCCCCCCn3c(-c4ccccc4)nc(-c4ccccc4)c3-c3ccccc3)c2-c2ccccc2)cc1
Acetylcholinesterase
  IC50: Not Active
Cholinesterase
  IC50: Not Active

## Clc1cccc(-c2nc(-c3ccccc3)c(-c3ccccc3)n2CCCCCCCNc2c3c(nc4ccccc24)CCCC3)c1
Acetylcholinesterase
  IC50: Not Active
Cholinesterase
  IC50: Not Active

## Fc1ccc(-c2nc(-c3ccccc3)c(-c3ccccc3)n2CCCCCCNc2c3c(nc4ccccc24)CCCC3)cc1
Acetylcholinesterase
  IC50: Not Active
Cholinesterase; read-out: IC50
  IC50: 55.2 nM

## COc1ccc(-c2nc(-c3ccccc3)c(-c3ccccc3)n2CCCCCCCCNc2c3c(nc4ccccc24)CCCC3)cc1
Acetylcholinesterase; read-out: IC50
  IC50: 126 nM
[1]
  Ratio IC50: 0.6
Cholinesterase; read-out: IC50
  IC50: 82.3 nM

## Clc1cccc(-c2nc(-c3ccccc3)c(-c3ccccc3)n2CCCCCCNc2c3c(nc4ccccc24)CCCC3)c1
Acetylcholinesterase
  IC50: Not Active
Cholinesterase; read-out: IC50
  IC50: 34.8 nM

## c1ccc(-c2nc(-c3ccccc3)n(CCCCCCCNc3c4c(nc5ccccc35)CCCC4)c2-c2ccccc2)cc1
Acetylcholinesterase; read-out: IC50
  IC50: 80.7 nM
[1]
  Ratio IC50: 1.1
Cholinesterase; read-out: IC50
  IC50: 92.4 nM

## N#Cc1ccc(-c2nc(-c3ccccc3)c(-c3ccccc3)n2CCCCCCCCNc2c3c(nc4ccccc24)CCCC3)cc1
Acetylcholinesterase
  IC50: Not Active
Cholinesterase; read-out: IC50
  IC50: 30.5 nM

## c1ccc(-c2nc(-c3ccccc3)n(CCCCCCCCNc3c4c(nc5ccccc35)CCCC4)c2-c2ccccc2)cc1
Acetylcholinesterase
  IC50: Not Active
Cholinesterase
  IC50: Not Active

## Fc1ccc(-c2nc(-c3ccccc3)c(-c3ccccc3)n2CCCCCCCNc2c3c(nc4ccccc24)CCCC3)cc1
Acetylcholinesterase; read-out: IC50
  IC50: 38.5 nM
[1]
  Ratio IC50: 1.7
Cholinesterase; read-out: IC50
  IC50: 67.3 nM

## Clc1ccc(-c2nc(-c3ccccc3)c(-c3ccccc3)n2CCCCCCCCNc2c3c(nc4ccccc24)CCCC3)cc1
Acetylcholinesterase; read-out: IC50
  IC50: 5.87 nM
[1]
  Ratio IC50: 18.5
Cholinesterase; read-out: IC50
  IC50: 109 nM

## Clc1ccc(-c2nc(-c3ccccc3)c(-c3ccccc3)n2CCCCCCCCCNc2c3c(nc4ccccc24)CCCC3)cc1
Acetylcholinesterase
  IC50: Not Active
Cholinesterase
  IC50: Not Active

## COc1ccc(-c2nc(-c3ccccc3)c(-c3ccccc3)n2CCCCCCNc2c3c(nc4ccccc24)CCCC3)cc1
Acetylcholinesterase
  IC50: Not Active
Cholinesterase; read-out: IC50
  IC50: 36 nM

## O=[N+]([O-])c1ccc(-c2nc(-c3ccccc3)c(-c3ccccc3)n2CCCCCCNc2c3c(nc4ccccc24)CCCC3)cc1
Acetylcholinesterase
  IC50: Not Active
Cholinesterase; read-out: IC50
  IC50: 12.4 nM

## O=[N+]([O-])c1ccc(-c2nc(-c3ccccc3)c(-c3ccccc3)n2CCCCCCCNc2c3c(nc4ccccc24)CCCC3)cc1
Acetylcholinesterase; read-out: IC50
  IC50: 72.1 nM
[1]
  Ratio IC50: 1
Cholinesterase; read-out: IC50
  IC50: 76.9 nM

## c1ccc(-c2nc(-c3ccccc3)n(CCCCCCn3c(-c4ccccc4)nc(-c4ccccc4)c3-c3ccccc3)c2-c2ccccc2)cc1
Acetylcholinesterase
  IC50: Not Active
Cholinesterase
  IC50: Not Active

## c1ccc(-c2nc(-c3ccccc3)n(CCCCCCNc3c4c(nc5ccccc35)CCCC4)c2-c2ccccc2)cc1
Acetylcholinesterase
  IC50: Not Active
Cholinesterase; read-out: IC50
  IC50: 58 nM

## Clc1ccc(-c2nc(-c3ccccc3)c(-c3ccccc3)n2CCCCCCCCCCNc2c3c(nc4ccccc24)CCCC3)cc1
Acetylcholinesterase
  IC50: Not Active
Cholinesterase
  IC50: Not Active

## N#Cc1ccc(-c2nc(-c3ccccc3)c(-c3ccccc3)n2CCCCCCNc2c3c(nc4ccccc24)CCCC3)cc1
Acetylcholinesterase
  IC50: Not Active
Cholinesterase; read-out: IC50
  IC50: 29.6 nM

## Clc1ccc(-c2nc(-c3ccccc3)c(-c3ccccc3)n2CCCCCCCNc2c3c(nc4ccccc24)CCCC3)cc1
Acetylcholinesterase; read-out: IC50
  IC50: 59.8 nM
[1]
  Ratio IC50: 0.6
Cholinesterase; read-out: IC50
  IC50: 37.6 nM

## COc1ccc(-c2nc(-c3ccccc3)c(-c3ccccc3)n2CCCCCCCNc2c3c(nc4ccccc24)CCCC3)cc1
Acetylcholinesterase; read-out: IC50
  IC50: 68.7 nM
[1]
  Ratio IC50: 0.9
Cholinesterase; read-out: IC50
  IC50: 61.7 nM

## c1ccc(-c2nc(-c3ccccc3)n(CCCCCCCCCn3c(-c4ccccc4)nc(-c4ccccc4)c3-c3ccccc3)c2-c2ccccc2)cc1
Acetylcholinesterase
  IC50: Not Active
Cholinesterase
  IC50: Not Active

## N#Cc1ccc(-c2nc(-c3ccccc3)c(-c3ccccc3)n2CCCCCCCNc2c3c(nc4ccccc24)CCCC3)cc1
Acetylcholinesterase
  IC50: Not Active
Cholinesterase; read-out: IC50
  IC50: 7.1 nM

## c1ccc(-c2nc(-c3ccccc3)n(CCCCCCCCCCn3c(-c4ccccc4)nc(-c4ccccc4)c3-c3ccccc3)c2-c2ccccc2)cc1
Acetylcholinesterase
  IC50: Not Active
Cholinesterase
  IC50: Not Active

## Fc1ccc(-c2nc(-c3ccccc3)c(-c3ccccc3)n2CCCCCCCCNc2c3c(nc4ccccc24)CCCC3)cc1
Acetylcholinesterase; read-out: IC50
  IC50: 25.8 nM
[1]
  Ratio IC50: 2.2
Cholinesterase; read-out: IC50
  IC50: 57.3 nM

## Clc1ccc(-c2nc(-c3ccccc3)c(-c3ccccc3)n2CCCCCCNc2c3c(nc4ccccc24)CCCC3)cc1
Acetylcholinesterase
  IC50: Not Active
Cholinesterase; read-out: IC50
  IC50: 29.3 nM

## O=[N+]([O-])c1ccc(-c2nc(-c3ccccc3)c(-c3ccccc3)n2CCCCCCCCNc2c3c(nc4ccccc24)CCCC3)cc1
Acetylcholinesterase
  IC50: Not Active
Cholinesterase; read-out: IC50
  IC50: 120 nM
